Laboratory results taken from ChEMBL document CHEMBL1143049, “Preparation, biological activity and endogenous occurrence of N6-benzyladenosines” (Bioorg Med Chem, 2007).

What was measured:
[1] = tested on: HOS; assay: Antitumor activity against human HOS cells after 72 hrs by Calcein AM assay; assay type: functional, cell-based
Outline: (§1)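 Cells grown in DMEM at 37 °C under 5% CO2. Compounds added after 12 h preincubation in 96-well plates, final 0.5-170 μM, with 0.6% final DMSO, then 72 h exposure. Viable cells stained with Calcein AM for 1 h and read at 485/538 nm. IC50 (concentration lethal to 50% of cells) taken from dose-response curves. Run in quadruplicate.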

[2] = Antitumor activity against human MCF cells after 72 hrs by Calcein AM assay; assay type: functional, cell-based; outline: as §1
[3] = tested on: CCRF-CEM; assay: Antitumor activity against human CEM cells after 72 hrs by Calcein AM assay; assay type: functional, cell-based; outline: as §1
[4] = tested on: Triticum aestivum; assay: Cytokinin activity in wheat assessed as retention of chlorophyll in excised wheat leaves at 0.1 mmol/L relative to 6-Benzylaminopurine by senescence assay; assay type: functional
Outline: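 Senescence assay measuring chlorophyll retention in excised wheat leaves. DMSO stocks brought to 10^-3 M with water, then diluted in assay medium to a final DMSO of at most 0.2%. Concentrations 10^-4 to 10^-8 M, quintuplicate, repeated at least three times. Response at the optimal concentration normalised to BAP optimum = 100.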

[5] = tested on: K562; assay: Antitumor activity against human K562 cells after 72 hrs by Calcein AM assay; assay type: functional, cell-based; details: K562, 72 h; outline: as §1
[6] = tested on: Amaranthus; assay: Cytokinin activity in Amaranthus cotyledons assessed as dark induction of betacyanin synthesis at 0.1 mmol/L relative to 6-Benzylaminopurine; assay type: functional
Outline: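 Dark induction of betacyanin in excised Amaranthus cotyledons. DMSO stock brought to 10^-3 M in water, diluted into assay medium (DMSO ≤0.2%). Tested over 10^-4 to 10^-8 M, five replicates per concentration, assay repeated at least three times. Response at the optimal concentration expressed relative to BAP at its optimum (set to 100).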

[7] = tested on: B16; assay: Antitumor activity against mouse B16 cells after 72 hrs by Calcein AM assay; assay type: functional, cell-based; details: B16, 72 h; outline: as §1
[8] = tested on: Nicotiana tabacum; assay: Cytokinin activity in tobacco assessed as stimulation of callus growth at 1 umol/L relative to 6-Benzylaminopurine; assay type: functional
Outline: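 Stimulation of tobacco callus growth. Compounds dissolved in DMSO, brought to 10^-3 M in water and diluted into medium (DMSO ≤0.2%). Range 10^-4 to 10^-8 M, five replicates per concentration, at least three independent repeats. Activity at the optimal concentration given relative to BAP's optimal response, taken as 100.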

[9] = tested on: G-361; assay: Antitumor activity against human G361 cells after 72 hrs by Calcein AM assay; assay type: functional, cell-based; details: G-361, 72 h; outline: as §1
[10] = tested on: HL-60; assay: Antitumor activity against human HL60 cells after 72 hrs by Calcein AM assay; assay type: functional, cell-based; details: HL-60, 72 h; outline: as §1

COc1ccc(CNc2ncnc3c2ncn3C2OC(CO)[C@@H](O)[C@H]2O)c(O)c1 (some centres not stated)
IC50 [1]: > 167 µM
IC50 [2]: 2.2 µM
IC50 [3]: 12.8 µM
Activity [4]: 22%
IC50 [5]: 80.8 µM
Activity [6]: 0%

OC[C@H]1O[C@@H](n2cnc3c(NCc4c(F)ccc(F)c4F)ncnc32)[C@H](O)[C@@H]1O
IC50 [7]: > 167 µM
IC50 [2]: > 167 µM
IC50 [3]: 90.3 µM
Activity [4]: 133%
IC50 [5]: > 167 µM
Activity ([8]; in the assay text read “at 10 umol/L” for “at 1 umol/L”): 92%
IC50 [9]: > 167 µM
Activity [6]: 94%
IC50 [10]: 13 µM

COc1cccc(OC)c1CNc1ncnc2c1ncn2[C@@H]1O[C@H](CO)[C@@H](O)[C@H]1O
Activity [4]: 68%
Activity [6]: 54%

OC[C@H]1O[C@@H](n2cnc3c(NCc4ccccc4C(F)(F)F)ncnc32)C(O)C1O (some centres not stated)
IC50 [1]: > 167 µM
IC50 [2]: > 167 µM
Activity [4]: 40%
IC50 [5]: > 167 µM
IC50 [9]: > 167 µM
Activity [6]: 121%

COc1cccc(CNc2ncnc3c2ncn3[C@@H]2O[C@H](CO)[C@@H](O)[C@H]2O)c1OC
IC50 [1]: > 167 µM
IC50 [2]: > 167 µM
IC50 [3]: > 167 µM
Activity [4]: 106%
IC50 [5]: > 167 µM
Activity [8]: 5%
Activity [6]: 21%
IC50 [10]: > 167 µM

OC[C@H]1O[C@@H](n2cnc3c(NCc4ccc(C(F)(F)F)cc4)ncnc32)[C@H](O)[C@@H]1O
IC50 [1]: > 167 µM
IC50 [2]: > 167 µM
Activity [4]: 52%
IC50 [5]: > 167 µM
IC50 [9]: > 167 µM
Activity [6]: 14%

OC[C@H]1O[C@@H](n2cnc3c(NCc4cccc(I)c4)ncnc32)[C@H](O)[C@@H]1O
Activity [4]: 58%
Activity [8]: 45%
Activity [6]: 102%

COc1cc(CNc2ncnc3c2ncn3[C@@H]2O[C@H](CO)[C@@H](O)[C@H]2O)cc(OC)c1
IC50 [2]: > 167 µM
IC50 [3]: > 167 µM
Activity [4]: 47%
IC50 [5]: > 167 µM
Activity [8]: 11%
Activity [6]: 2%
IC50 [10]: 20.2 µM

OC[C@H]1O[C@@H](n2cnc3c(NCc4cc(O)cc(O)c4)ncnc32)[C@H](O)[C@@H]1O
IC50 [1]: > 167 µM
IC50 [2]: > 167 µM
Activity [4]: 96%
IC50 [5]: > 167 µM
IC50 [9]: > 167 µM
Activity [6]: 31%

OC[C@H]1O[C@@H](n2cnc3c(NCc4cccc(O)c4O)ncnc32)[C@H](O)[C@@H]1O
IC50 [1]: > 167 µM
IC50 [2]: 5.2 µM
Activity [4]: 7%
IC50 [5]: 25.8 µM
IC50 [9]: 16.9 µM
Activity [6]: 24%

COc1cc(CNc2ncnc3c2ncn3[C@@H]2O[C@H](CO)[C@@H](O)[C@H]2O)cc(OC)c1O
IC50 [1]: > 167 µM
IC50 [2]: > 167 µM
IC50 [5]: > 167 µM
IC50 [9]: > 167 µM

COc1cc(O)cc(OC)c1CNc1ncnc2c1ncn2[C@@H]1O[C@H](CO)[C@@H](O)[C@H]1O
IC50 [1]: > 167 µM
IC50 [2]: > 167 µM
IC50 [5]: > 167 µM
IC50 [9]: > 167 µM
Activity [6]: 7%

OC[C@H]1O[C@@H](n2cnc3c(NCc4cccc(OC(F)(F)F)c4)ncnc32)[C@H](O)[C@@H]1O
IC50 [1]: > 167 µM
IC50 [2]: > 167 µM
Activity [4]: 90%
IC50 [5]: > 167 µM
Activity [8]: 86%
IC50 [9]: > 167 µM
Activity [6]: 104%

OC[C@H]1O[C@@H](n2cnc3c(NCc4ccccc4OC(F)(F)F)ncnc32)[C@H](O)[C@@H]1O
IC50 [1]: > 167 µM
IC50 [7]: > 167 µM
IC50 [2]: > 167 µM
IC50 [3]: > 167 µM
Activity [4]: 61%
IC50 [5]: 81.4 µM
IC50 [9]: > 167 µM
Activity [6]: 78%
IC50 [10]: > 167 µM

OC[C@H]1O[C@@H](n2cnc3c(NCc4ccc(OC(F)(F)F)cc4)ncnc32)[C@H](O)[C@@H]1O
IC50 [1]: > 167 µM
IC50 [2]: > 167 µM
Activity [4]: 3%
IC50 [5]: > 167 µM
IC50 [9]: > 167 µM
Activity [6]: 21%

OC[C@H]1O[C@@H](n2cnc3c(NCc4cccc(C(F)(F)F)c4)ncnc32)[C@H](O)[C@@H]1O
IC50 [1]: > 167 µM
IC50 [2]: > 167 µM
Activity [4]: 95%
IC50 [5]: > 167 µM
Activity [8]: 85%
IC50 [9]: > 167 µM
Activity [6]: 93%
